Experimental data as given in ChEMBL document CHEMBL4765368, “Structure guided design and synthesis of furyl thiazolidinedione derivatives as inhibitors of GLUT 1 and GLUT 4, and evaluation of their anti-leukemic potential” (Eur J Med Chem, 2020).
Calls of active or inactive are those of the source. The calls are words filed in the database; no cut-off is given here.

What was measured:
[1] = target: T1, Solute carrier family 2, facilitated glucose transporter member 1 (Homo sapiens) (UniProt P11166); test: Inhibition of transport activity of human GLUT1 expressed in hexose transporter deficient VW4000fgy1 yeast cells assessed as reduction in transporter-mediated [14C]-hexose uptake into cells by measuring relative activity at 100 uM measured after 10 mins by scintillation counting method relative to control; format: cell-based; set-up: scale not given: the % may be the effect or the level left
T1 sequence (whole entry): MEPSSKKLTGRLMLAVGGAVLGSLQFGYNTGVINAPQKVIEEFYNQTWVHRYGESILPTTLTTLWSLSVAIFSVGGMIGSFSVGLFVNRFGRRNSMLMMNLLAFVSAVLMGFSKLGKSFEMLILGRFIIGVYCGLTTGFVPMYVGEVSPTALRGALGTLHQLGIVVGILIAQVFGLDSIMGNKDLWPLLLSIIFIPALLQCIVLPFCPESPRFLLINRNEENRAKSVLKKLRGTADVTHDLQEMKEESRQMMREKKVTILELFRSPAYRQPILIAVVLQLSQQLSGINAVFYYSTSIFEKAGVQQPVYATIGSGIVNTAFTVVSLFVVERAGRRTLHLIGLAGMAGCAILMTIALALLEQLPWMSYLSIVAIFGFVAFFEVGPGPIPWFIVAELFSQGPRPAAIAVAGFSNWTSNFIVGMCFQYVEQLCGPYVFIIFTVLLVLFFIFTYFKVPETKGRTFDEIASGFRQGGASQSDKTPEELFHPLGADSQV
Method in brief: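 The hxt0 yeast strain expressing one human GLUT was grown at 30 °C and resuspended in PBS pH 7.4 at OD600 ~10. Uptake was started with 14C-glucose at 5 mM final (GLUT1, GLUT4) or 14C-fructose at 10 mM final (GLUT5). It was quenched after 10 min with ice-cold 0.1 M KPi/0.1 M LiCl pH 5.5, filtered and counted by scintillation. Compound at 100 μM with 1% DMSO; DMSO control and phloretin 200 μM (GLUT1/4) or MSNBA 100 μM (GLUT5) as references. Triplicates.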

[2] = test system: HS27; test: Cytotoxicity against human HS27 cells assessed as cell death at 100 uM measured after 48 hrs by Hoechst 33342/propidium iodide staining based imaging analysis relative to control; settings: hs27, 48 h
Method in brief: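 HS-27 fibroblasts in DMEM with 10% FBS and penicillin/streptomycin at 37 °C, 5% CO2, seeded at 3,000 cells/well. Treated 48 h with DMSO-dissolved compound (0.5–100 µM range) in quadruplicate. Hoechst 33342 and PI were added 2 h before imaging, and Hoechst/PI-colocalised nuclei were scored as dead. Controls were DMSO vehicle, H2O2 and untreated cells.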

[3] = test system: MDA-MB-231; test: Cytotoxicity against human MDA-MB-231 cells assessed as reduction in cell viability measured after 48 hrs by Hoechst 33342/propidium iodide staining based imaging analysis; format: functional
Method in brief: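 Cells were seeded at 10,000 per well (HS-27 at 3,000) in 10% FBS RPMI (leukemic lines) or DMEM (MDA-MB-231, HS-27). Compound in DMSO (1% v/v final) at 0.5–100 µM for 48 h. Hoechst 33342 and PI were added 2 h before automated imaging; dead cells were co-stained. Quadruplicates. CC50 was taken by linear interpolation between the two concentrations nearest 50% death.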

[4] = test system: CCRF-CEM; test: Induction of apoptosis in human CCRF-CEM cells assessed as late apoptotic cells at CC50 measured after 24 hrs by AnnexinV-FITC/propidium iodide staining based flow cytometry analysis relative to control; format: functional
Method in brief: (§1)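 CCRF-CEM cells in RPMI with 10% FBS were seeded in 24-well plates, incubated overnight, given fresh medium, then treated for 24 h. Cells were PBS-washed, spun at 500 g for 5 min at 4 °C, and resuspended in ice-cold binding buffer. They were stained with annexin V-FITC and PI for 15 min on ice in the dark, then read by flow cytometry. Untreated cells were the negative control; triplicates.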

[5] = test system: CCRF-CEM; test: Induction of apoptosis in human CCRF-CEM cells assessed as early apoptotic cells at CC50 measured after 24 hrs by AnnexinV-FITC/propidium iodide staining based flow cytometry analysis relative to control; format: functional; method in brief: as §1
[6] = test system: CCRF-CEM; test: Induction of apoptosis in human CCRF-CEM cells assessed as live cells at CC50 measured after 24 hrs by AnnexinV-FITC/propidium iodide staining based flow cytometry analysis (reference value: 92.15%); format: functional; method in brief: as §1
[7] = test system: CCRF-CEM; test: Induction of apoptosis in human CCRF-CEM cells assessed as necrotic cells at CC50 measured after 24 hrs by AnnexinV-FITC/propidium iodide staining based flow cytometry analysis relative to control; format: functional; method in brief: as §1
[8] = test system: CCRF-CEM; test: Cell cycle arrest in human CCRF-CEM cells assessed as increase in accumulation at sub-G0/G1 phase measured after 72 hrs by NIM-DAPI staining based flow cytometry; format: functional
Method in brief: (§2)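 An asynchronous CEM culture was seeded at 100,000 cells/well in 1 mL complete RPMI and exposed to 10, 25 or 50 μM for 72 h. Controls were untreated cells, DMSO and hydrogen peroxide. Cells were pelleted at 262 g, resuspended, and stained with NIM-DAPI, which permeabilizes and stains DNA in one step. About 100,000 events per sample were read by flow cytometry. Triplicates.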

[9] = test system: CCRF-CEM; test: Cell cycle arrest in human CCRF-CEM cells assessed as decrease in accumulation at G2/M phase measured after 72 hrs by NIM-DAPI staining based flow cytometry; format: functional; method in brief: as §2
[10] = target: T1, Solute carrier family 2, facilitated glucose transporter member 1 (Homo sapiens); test: Inhibition of GLUT1 in human CCRF-CEM cells assessed as decrease in mTOR phosphorylation at 10 uM measured after 6 hrs by Western blot analysis; format: cell-based
Method in brief: (§3)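 CEM cells were treated with 10 µM for 6 h. Untreated cells were the negative control and staurosporine the positive control. Cells were washed with cold PBS, lysed in Laemmli buffer with protease inhibitors, sonicated and quantified. Blots were blocked 45 min in PBS-Tween-5% milk, with primary antibody 3 h and secondary 1 h at room temperature.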

[11] = target: T1, Solute carrier family 2, facilitated glucose transporter member 1 (Homo sapiens); test: Inhibition of GLUT1 in human CCRF-CEM cells assessed as decrease in CDK2 phosphorylation at 10 uM measured after 6 hrs by Western blot analysis; format: cell-based; method in brief: as §3
[12] = test system: CCRF-CEM; test: Induction of apoptosis in human CCRF-CEM cells assessed as activation of caspase 3 at 10 uM measured after 6 hrs by Western blot analysis; format: functional, cell-based; method in brief: as §3
[13] = Cytotoxicity against human WBC assessed as reduction in cell viability measured after 48 hrs by MTT assay; format: tissue-based
Method in brief: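 WBCs were isolated from donor blood by HiSep density centrifugation, followed by RBC lysis and PBS washes, and held overnight at 37 °C with 5% CO2. Compound at 2.5–100 μM for 48 h. After two PBS washes, MTT was added for 4 h at 37 °C, formazan was dissolved in DMSO, and absorbance was read at 570 nm. IC50 taken from the dose-response curve.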

[14] = Toxicity in SCID mouse assessed as distress at 1000 mg/kg, ip administered as single dose; format: organism-based; settings: in vivo
[15] = Toxicity in SCID mouse assessed as death at 500 mg/kg, ip administered as single dose; format: organism-based; settings: in vivo
Method in brief: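 SCID mice aged 8–10 weeks were kept in individually ventilated cages on a 12 h light/dark cycle with autoclaved pellets and water ad libitum.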

[16] = Toxicity in SCID mouse assessed as distress at 1000 mg/kg, ip administered as single dose measured within 6 hrs; format: organism-based; settings: in vivo
[17] = Toxicity in SCID mouse xenografted with human CCRF-CEM cells assessed as body weight loss at 50 mg/kg, ip administered daily for 5 days with 2 days interval for 18 days; format: organism-based; settings: in vivo, 432 h, time 18 day

Row | Compound | Activity [1] [%] | Activity [2] [%] | CC50 [3] [µM] | Activity [4] [%] | Activity [5] [%] | Activity [6] [%] | Activity [7] [%] | Activity [8] | Activity [9] | inhibition [10] | inhibition [11] | Activity [12] | IC50 [13] [µM] | Activity [14] | Activity [15] | Activity [16] | Activity [17]
1 | O=C(CN1C(=O)S/C(=C/c2ccco2)C1=O)Nc1ccc(Cl)c(Cl)c1 | 30 | 27.32 |  |  |  |  |  |  |  |  |  |  |  |  |  |  | 
2 | O=C(CN1C(=O)S/C(=C/c2ccco2)C1=O)Nc1nc2ccccc2s1 |  |  | 45.1 | 55.87 | 1.38 | 26.14 | 16.6 | Dose-dependent effect | Dose-dependent effect | Active | Active | Active | 187 | Toxic | Non-Toxic | Non-Toxic | Non-Toxic
